Each structure is given as a SMILES string. A value given as a limit tells only on which side of the number the result lay.

Here are results for 36 compounds from ChEMBL document CHEMBL3870302, “Computer-aided identification, synthesis and evaluation of substituted thienopyrimidines as novel inhibitors of HCV replication” (Eur J Med Chem, 2016).

Data set [1] concerns Hepatitis C virus. In words: Antiviral activity against Hepatitis C virus genotype 1b infected in human HuH5.2 cells after 72 hrs by luciferase reporter gene assay. The class given is functional, cell-based, Hepacivirus hominis. The following applies: Hepatitis C virus, genotype 1b, Huh-5-2, 72 h. In outline: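 Huh 5-2 cells with genotype 1b I389luc-ubi-neo/NS3-3'/5.1 subgenomic replicon, seeded 6 500 cells/well in DMEM/10% FCS without Geneticin, overnight 37 °C. Compound (DMSO stock diluted in medium) in 1:5 four-step or 1:2 eight-step series, 72 h. Cells PBS-washed, lysed 5 min, luciferase luminescence read, converted to % untreated control; EC50 from dose-response curve, mean of ≥2 independent experiments.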

Data set [2] in a line: Cytotoxicity against human HuH5.2 cells assessed as reduction in metabolic activity after 72 hrs by MTS assay. The class given is toxicity, cell-based, Huh-5-2. The following applies: HuH5.2 cells. In outline:
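Run in parallel with the replicon assay: Huh 5-2 replicon cells, 6 500 cells/well, compound series for 72 h at 37 °C, 5% CO2. Medium then replaced with 5% MTS in phenol red-free medium for 1.5 h. Absorbance at 498 nm expressed as % untreated cells; CC50 from dose-response curve as 50% reduction in metabolic activity, mean of ≥2 experiments.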

A short description of data set [3]: Selectivity index, ratio of CC50 for human HuH5.2 cells to EC50 for hepatitis C virus genotype 1b infected in human HuH5.2 cells. The class given is toxicity, cell-based. The following applies: HuH5.2 cells, read-out: Ratio CC50/EC50. In outline: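 Ratio of CC50 (MTS metabolic read-out, 72 h) to EC50 (replicon luciferase read-out, 72 h), both measured in parallel on Huh 5-2 genotype 1b replicon cells.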

For the compound `CCOc1ccc2sc(NS(=O)(=O)c3ccc(OC)c(OC)c3)nc2c1`, in data set [1], the EC50 is over 127 µM and the EC90 was over 127 µM. Also, the CC50 at 72 h in data set [2] was over 127 µM.

In the case of `COc1ccc(-c2c3c(nc4sc5c(O)nc(C)nc5c24)CCC3)cc1`, a half-maximal effect in data set [1] (EC50) was put at 21 µM. Further, the cytotoxic concentration (CC50) at 72 h in data set [2] stood at 128 µM. Also, the selectivity ratio in data set [3] is 6.1.

Regarding `COc1ccc(-c2c(C#N)c(SCC(N)=O)nc3c2CCCC3)cc1`, in data set [1], the EC50 came out at 130 µM and the concentration for an effect of 90% (EC90) was over 142 µM. Further, the CC50 at 72 h in data set [2] was over 142 µM. The selectivity ratio in data set [3] was over 1.1.

In turn, `O=C(CCN1C(=O)c2cccc3cccc(c23)C1=O)N1CCN(Cc2ccc3c(c2)OCO3)CC1` had an EC50 in data set [1] of 32 µM. Moreover, the CC50 at 72 h in data set [2] is over 106 µM. Further, the selectivity ratio in data set [3] was over 3.3.

Compound `CC(=O)Nc1ccc(/C=C2\C=C(C(O)c3ccc(NC(C)=O)cc3)c3ccccc32)cc1` (centres undefined) yielded an EC50 in data set [1] of 21.5 µM. Besides, in data set [2], the CC50 at 72 h worked out at 48.8 µM. Moreover, in data set [3], the selectivity ratio worked out at 2.3.

The compound `O=S(=O)(Nc1ccc(O)c(Sc2ncn[nH]2)c1)c1cccc2ccccc12` had an EC50 in data set [1] of 42.2 µM. In addition, in data set [2], the cytotoxic concentration (CC50) at 72 h is over 126 µM. The selectivity ratio in data set [3] was over 2.9.

For `O=C(Nc1ccc(S(=O)(=O)O)c2ccccc12)c1ccc(C(=O)Nc2ccc(S(=O)(=O)O)c3ccccc23)cc1`, in data set [1], the EC50 is over 86 µM and the EC90 is over 86 µM. Further, the CC50 at 72 h in data set [2] was over 86 µM.

Take `O=C(NNc1ncnc2sc3c(c12)CCCC3)c1cccs1`: the EC50 in data set [1] stood at 31.1 µM. Also, the CC50 at 72 h in data set [2] was 36.7 µM. Also, the selectivity ratio in data set [3] turned out to be 1.2.

In data set [1], `COc1ccc(C(N)=O)cc1NS(=O)(=O)c1cccc2cccnc12` had an EC50 of over 140 µM and an EC90 of over 140 µM. Also, the CC50 at 72 h in data set [2] is over 140 µM.

Compound `CCc1ccc(S(=O)(=O)Nc2cc3c(C(=O)OC)c(C)oc3c3ccccc23)cc1` displayed an EC50 in data set [1] of 1.1 µM. The CC50 at 72 h in data set [2] is 4.7 µM. Also, the selectivity ratio in data set [3] was 4.3.

In data set [1], `O=C(NNc1ncnc2sc3ccccc3c12)c1ccccc1O` had an EC50 of 0.832 µM and an EC90 of 1.6 µM. Besides, in data set [2], the CC50 at 72 h was found to be 108 µM. In addition, the selectivity ratio in data set [3] is 130.

Take `C/C(=N\Nc1ncnc2sc3c(c12)CCCC3)c1ccco1`: the EC50 in data set [1] came to 18.2 µM. Moreover, the CC50 at 72 h in data set [2] is 58.9 µM. The selectivity ratio in data set [3] came to 3.2.

Regarding `c1cnc2c(Nc3ncnc4sc5c(c34)CCCC5)cccc2c1`, in data set [1], it took 186 µM to reach a half-maximal effect (EC50) and the EC90 was over 100 µM. Further, in data set [2], the CC50 at 72 h was over 301 µM. Besides, in data set [3], the selectivity ratio was over 1.6.

In data set [1], `C/C(=N\Nc1ncnc2sc3c(c12)CCCC3)c1ccc[nH]1` displayed an EC50 of 5.26 µM and an EC90 of 12.8 µM. Further, the CC50 at 72 h in data set [2] worked out at 19.5 µM. For the same compound, the selectivity ratio in data set [3] was determined as 3.7.

In data set [1], `C/C(=N\Nc1nc(C)nc2sc3c(c12)CCCC3)c1ccccc1O` showed an EC50 of 115 µM and an EC90 of over 94.6 µM. Besides, the CC50 at 72 h in data set [2] was over 284 µM. Besides, in data set [3], the selectivity ratio is over 2.5.

In data set [1], `C/C(=N/Nc1ncnc2sccc12)c1cnccn1` showed an EC50 of 5.04 µM and an EC90 of 1.79 µM. Besides, the CC50 at 72 h in data set [2] was determined as 9.01 µM. Also, in data set [3], the selectivity ratio turned out to be 1.8.

In the case of `COC(=O)c1ccc(N2C(=O)CC(S/C(=N\c3ccccc3)NCc3ccc4c(c3)OCO4)C2=O)cc1` (centres undefined), it took 12.8 µM to reach a half-maximal effect in data set [1] (EC50). Further, the CC50 at 72 h in data set [2] was found to be 62.6 µM. Further, the selectivity ratio in data set [3] is 4.9.

Turning to `CCOc1cccc(C(=O)Nc2cc(C(=O)OC)ccc2N2CCN(CC)CC2)c1`, in data set [1], the EC50 worked out at 38.9 µM. The CC50 at 72 h in data set [2] amounted to 61.7 µM. For the same compound, the selectivity ratio in data set [3] turned out to be 1.6.

For `C/C(=N/Nc1ncnc2sc(C)c(C)c12)c1ccccc1O`, in data set [1], the 50% effective concentration (EC50) amounted to 0.384 µM and the EC90 was under 1.28 µM. For the same compound, in data set [2], the CC50 at 72 h worked out at 93.6 µM. Also, in data set [3], the selectivity ratio was 244.

In data set [1], `COc1ccc(/C(C)=N/NC(=O)c2cc(O)cc(O)c2)c(OC)c1` displayed an EC50 of over 151 µM and an EC90 of over 151 µM. For the same compound, in data set [2], the CC50 at 72 h is over 151 µM.

Regarding `CCOc1cc(C)c(S(=O)(=O)N2CCN(Cc3ccc4c(c3)OCO4)CC2)cc1C`, a half-maximal response in data set [1] (EC50) required 34.5 µM. The CC50 at 72 h in data set [2] is over 116 µM. Further, the selectivity ratio in data set [3] is over 3.4.

For the compound `CCOC(=O)c1cnc2c(ccc3ccccc32)c1Nc1ccc(C(=O)OC)cc1`, in data set [1], a half-maximal effect (EC50) was put at 10.9 µM. For the same compound, in data set [2], the CC50 at 72 h worked out at 56.2 µM. Moreover, the selectivity ratio in data set [3] is 5.2.

With `C/C(=N/Nc1ncnc2sc(Cl)c(C)c12)c1ccccc1O`, the EC50 in data set [1] is 0.17 µM. For the same compound, the CC50 at 72 h in data set [2] is over 9.01 µM. In addition, the selectivity ratio in data set [3] was over 56.1.

In data set [1], `Cc1nc(NNC(=O)c2ccccn2)c2c3c(sc2n1)CCCC3` showed an EC50 of 0.077 µM and an EC90 of 0.32 µM. Further, in data set [2], the CC50 at 72 h was over 2.95 µM. Further, the selectivity ratio in data set [3] is over 38.1.

Consider `O=C(NNc1ncnc2sc3c(c12)CCC3)c1cnccn1`, for which, in data set [1], the EC50 is 0.0945 µM and the EC90 is under 0.256 µM. The CC50 at 72 h in data set [2] was 2.97 µM. Besides, the selectivity ratio in data set [3] worked out at 31.4.

In data set [1], `C/C(=N\Nc1ncnc2sc3c(c12)CCCC3)c1ccc(O)cc1` gave an EC50 of over 295 µM and a concentration for an effect of 90% (EC90) of over 295 µM. Further, in data set [2], the CC50 at 72 h is over 295 µM.

`Cc1cc(O)cc(O)c1/C=N/NC(=O)COc1ccc2ccccc2c1`: in data set [1], the concentration for a half-maximal effect (EC50) was determined as 1.9 µM. Further, the CC50 at 72 h in data set [2] stood at 51.9 µM. For the same compound, the selectivity ratio in data set [3] amounted to 27.3.

In turn, `C/C(=N\Nc1ncnc2sc3c(c12)CCCC3)c1cccs1` yielded an EC50 in data set [1] of 23 µM. The CC50 at 72 h in data set [2] turned out to be 46 µM. Besides, the selectivity ratio in data set [3] is 2.

The compound `O=C(/C=C(/C(=O)O)c1ccccc1)Nc1ccc(N2CCN(CCO)CC2)cc1` had a half-maximal effective concentration (EC50) in data set [1] of 65 µM. In addition, the CC50 at 72 h in data set [2] is over 126 µM. Further, the selectivity ratio in data set [3] was over 0.19.

As to `O=C(N/N=C\c1cccnc1)c1cc(-c2ccc3c(c2)OCO3)n[nH]1`, in data set [1], the concentration for a half-maximal effect (EC50) is over 149 µM and the 90% effect concentration (EC90) is over 149 µM. Besides, in data set [2], the CC50 at 72 h was over 149 µM.

`O=C(NNc1ncnc2sc3ccccc3c12)c1ccccn1`: in data set [1], the EC50 was found to be 0.461 µM and the EC90 amounted to 1.01 µM. Moreover, the CC50 at 72 h in data set [2] stood at 1.54 µM. Further, the selectivity ratio in data set [3] was 3.3.

In data set [1], `CCOc1cc(C2C(C(=O)OC)=C(C)NC3=C2C(=O)CC(c2ccc(OC)c(OC)c2)C3)ccc1O` (centres undefined) displayed a concentration for a half-maximal effect (EC50) of 36 µM. Also, the CC50 at 72 h in data set [2] is over 101 µM. Besides, the selectivity ratio in data set [3] was over 2.8.

In data set [1], `C/C(=N/Nc1ncnc2sc3c(c12)CCC3)c1cnccn1` had an EC50 of 0.688 µM and an EC90 of under 0.839 µM. The CC50 at 72 h in data set [2] is 1.12 µM. Also, the selectivity ratio in data set [3] is 1.6.

With `O=C(NNc1ncnc2sccc12)c1cc(O)ccc1O`, in data set [1], the EC50 worked out at 2.75 µM and the EC90 was determined as 9.4 µM. In addition, the CC50 at 72 h in data set [2] was over 165 µM. Also, in data set [3], the selectivity ratio was over 60.

In data set [1], `COc1cc2nc(CN3CCC(C(N)=O)CC3)[nH]c(=O)c2cc1OC` gave an EC50 of over 144 µM and an EC90 of over 144 µM. In addition, in data set [2], the CC50 at 72 h is over 144 µM.

In data set [1], `CCC[C@H](NC(=O)[C@@H]1[C@H]2CCC[C@H]2CN1C(=O)[C@@H](NC(=O)[C@@H](NC(=O)c1cnccn1)C1CCCCC1)C(C)(C)C)C(=O)C(=O)NC1CC1` [TELAPREVIR] showed an EC50 of 0.8 µM. The selectivity ratio in data set [3] was 58.8.
